Compounds with a hit are over-represented: about 2% of the library has one in this group of screens.
LGR2 inh – inhibitors of bursicon-induced LGR2 CRE-luciferase signal, primary screen, cell-based, HEK293, CRE-luciferase reporter, bursicon stimulation. Drosophila bursicon receptor LGR2 (rickets). bursicon-stimulated, 4 h. inhibition, % at 9.99 µM. 0.35% of 380,000 active;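 active = drop in luminescence signal, shown as inhibition above about 50% in the replicate tests, limit read from the data, passing the limit was not always enough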;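 also: agonist challenge used bursicon conditioned medium at about half maximal strength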
CaV13 ICDI inh – Disruptors of the CACNA1D IQ motif to Ca2+-dependent inactivation inhibitor domain association, primary screening, Förster resonance energy transfer in intact living …. HEK cells, CFP/YFP FRET ICDI-IQ, plate reader, 10 min; percent FRET-ratio fall versus neutral wells. inhibition, % at 12.3 µM. 0.098% of 340,000 active. AID 743397;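 active = mean replicate inhibition of at least 30% and at least 1% of replicates passing that level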;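 also: 0% = median of the neutral control wells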
TWEAK Fn14 block – inhibitors of TWEAK-Fn14 signaling, primary screen, luciferase reporter cells, uHTS | TWEAK-stimulated Fn14 reporter cells, luciferase luminescence, 8 h | inhibition, % at 10 µM | 2% of 360,000 active | AID 1159606, 2016; in the data active = inhibition above about 50%
XiGFP reactiv – activators of inactive X chromosome reactivation, primary screen, imaging, XiGFP fibroblasts, GFP high-content imaging, set 2; XiGFP mouse fibroblasts, % GFP-positive cells imaging, 3 d; cells co-treated with 5-aza-dC sensitizer; scaled so ellipticine positive control = 100%; activation, % at 7.58 µM; 0.055% of 360,000 active; AID 743238, 2013;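 active = mean normalized replicate activation at least 10% and every replicate at or above 10%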;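 also: 0% = median of on-plate neutral control wells and 100% = ellipticine 6 µM median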
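System: 68-5-11 XiGFP fibroblast line | Buffer or medium: DMEM containing 5-aza-dC | Compound: Single point | Times: Compounds 3 days, fix/stain 15 min at room temperature | Benchmarks: Positive control ellipticine, 6 µM final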
TROY signal inh – inhibitors of TROY-driven NF-kB signaling, primary screen, Q293 LMP1-TROYcd cells, NF-kB luciferase, uHTS; Q293 LMP1-TROYcd NF-kB luciferase reporter, 4 h; AID 1347056, 2019; 0.98% of 360,000 active; inhibition, % at 10 µM;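 active = compounds whose plate-normalised and pattern-corrected inhibition of the luciferase reporter signal at the single screening dose is 50% or more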
* marks the source's active call; other numbers are inactive results.

`COc1ccc(CN(C)C[C@@H]2OCCCC[C@H](C)Oc3ccc(NC(=O)CCC(F)(F)F)cc3C(=O)N([C@@H](C)CO)C[C@H]2C)cc1` gave LGR2 inh 4 and XiGFP reactiv 0.
`O=C(Nc1cccc(Cl)c1)Nc1cccc(Cl)c1` gave CaV13 ICDI inh -4, TWEAK Fn14 block -8 and TROY signal inh -19.
For C[C@H]1CN([C@@H](C)CO)C(=O)Cc2cc(NC(=O)Nc3ccc(C(F)(F)F)cc3)ccc2O[C@@H]1CN(C)C(=O)Nc1cccc2ccccc12 the results were LGR2 inh 13 and XiGFP reactiv 0.
NNC(=O)c1cc2ccccc2cc1O was read as LGR2 inh 34, CaV13 ICDI inh -6, TWEAK Fn14 block 91*, XiGFP reactiv 0 and TROY signal inh 21.
`Cc1ccc(S(=O)(=O)Nc2ccc3c(c2)C(=O)N([C@H](C)CO)C[C@@H](C)[C@@H](CN(C)S(=O)(=O)c2c(C)noc2C)O3)cc1` gave LGR2 inh 11 and XiGFP reactiv 0.
For CN(c1ccccc1)S(=O)(=O)c1cccc(NC(=O)c2cc(=O)c3ccccc3o2)c1 the results were LGR2 inh 67*, CaV13 ICDI inh -7, TWEAK Fn14 block 51*, XiGFP reactiv 0 and TROY signal inh 49.
`CCN=c1scc(C)n1/N=C/c1cc(Br)c(O)c(Br)c1` gave LGR2 inh 21, CaV13 ICDI inh -5, TWEAK Fn14 block 10, XiGFP reactiv 0 and TROY signal inh 53*.
For CO[C@H]1CN(C)C(=O)c2ccc(NS(C)(=O)=O)cc2OC[C@H](C)N(Cc2ccccn2)C[C@@H]1C the results were LGR2 inh -9 and XiGFP reactiv 0.
Screening CCOC(=O)c1c(CSC(=N)N)n(-c2ccc(C)cc2)c2cc(Br)c(OC(C)=O)cc12 returned CaV13 ICDI inh -4, TWEAK Fn14 block 92* and TROY signal inh 33.
`CN(C)Cc1c(O)ccc2cc(-c3nc4ccccc4n3C)c(=O)oc12` gave LGR2 inh 3, CaV13 ICDI inh 24, TWEAK Fn14 block 56*, XiGFP reactiv 0 and TROY signal inh 21.
COc1cc(/C=N/NC(=O)c2nnn(-c3nonc3N)c2C(C)C)ccc1O was read as LGR2 inh 13, CaV13 ICDI inh -5, TWEAK Fn14 block 10, XiGFP reactiv 0 and TROY signal inh 14.
For CC(C)(C)CC(C)(C)c1ccc(OCCOCC[N+](C)(C)Cc2ccccc2)cc1 the results were LGR2 inh 36, CaV13 ICDI inh -5, TWEAK Fn14 block 57*, XiGFP reactiv 0 and TROY signal inh 48.
Screening COc1ccccc1NC(=O)N[C@H]1CC[C@H](CCn2cc(-c3ccccc3OC)nn2)O[C@H]1CO returned LGR2 inh -12 and XiGFP reactiv 7.
Cc1sc2ncnc(NCC3COc4ccccc4O3)c2c1C (configuration not stated) was read as LGR2 inh 12, CaV13 ICDI inh -19, TWEAK Fn14 block 57*, XiGFP reactiv 1 and TROY signal inh 41.
Screening O=C(N[C@H]1CC[C@@H](CCNS(=O)(=O)c2ccc(F)cc2)O[C@H]1CO)c1cccc(F)c1 returned LGR2 inh 4 and XiGFP reactiv 0.
Screening Cc1nn(Cc2ccccc2Cl)c2sc(C(=O)Nc3ccccc3N3CCOCC3)cc12 returned LGR2 inh 1, CaV13 ICDI inh -6, TWEAK Fn14 block 61*, XiGFP reactiv 0 and TROY signal inh 13.
`O=C(Nc1ccccc1)N1CCCc2ccccc21` gave CaV13 ICDI inh -4, TWEAK Fn14 block 8 and TROY signal inh -1.
For O=C(OCc1ccccc1)c1ccc(NCc2cc(O)ccc2O)cc1 the results were LGR2 inh 54*, CaV13 ICDI inh -6, TWEAK Fn14 block 107*, XiGFP reactiv 0 and TROY signal inh 58*.
CC(NC(=O)CCNS(=O)(=O)c1cccc2nsnc12)c1ccccc1 (configuration not stated) was read as LGR2 inh -9, CaV13 ICDI inh -4, TWEAK Fn14 block 54*, XiGFP reactiv 0 and TROY signal inh 20.
For Cc1ccc(S(=O)(=O)N(C)C[C@H]2Oc3ccc(NC(=O)Nc4ccccc4)cc3CC(=O)N([C@H](C)CO)C[C@@H]2C)cc1 the results were LGR2 inh 3 and XiGFP reactiv 23*.
Screening COc1ccc(S(=O)(=O)N(C)C[C@H]2Oc3c(NC(=O)Nc4ccc5c(c4)OCO5)cccc3C(=O)N([C@@H](C)CO)C[C@H]2C)cc1 returned LGR2 inh -5 and XiGFP reactiv 0.
COCCNC(=O)C[C@H]1C[C@@H]2c3cc(NC(=O)Nc4ccccc4F)ccc3O[C@@H]2[C@@H](CO)O1 was read as LGR2 inh -5 and XiGFP reactiv 0.
For O=S1(=O)CC(c2ccccc2)=NN=C(c2ccccc2)C1 the results were LGR2 inh -79, CaV13 ICDI inh -5, TWEAK Fn14 block 89*, XiGFP reactiv 0 and TROY signal inh 38.
Screening CCNC(=O)[C@H]1[C@H](CO)[C@H]2Cn3c(ccc(-c4cccnc4)c3=O)[C@H]2N1Cc1ccccc1 returned LGR2 inh 0 and XiGFP reactiv 0.
For C[C@@H]1CN([C@H](C)CO)C(=O)c2cc(C3=CCCC3)cnc2O[C@@H]1CN(C)C(=O)c1cccnc1 the results were LGR2 inh 6 and XiGFP reactiv 0.
Screening COC(=O)C[C@@H]1CC[C@H]2[C@@H](COC[C@@H](O)CN2C(=O)Nc2ccccc2OC)O1 returned LGR2 inh -3 and XiGFP reactiv 0.
For Cc1cccc(C)c1N1CCN(C(c2cc3ccccc3o2)c2nnnn2C(C)(C)C)CC1 (configuration not stated) the results were TWEAK Fn14 block 53* and TROY signal inh 27.
`CO[C@H]1CN(C)C(=O)c2cc(NC(=O)CC(F)(F)F)ccc2OC[C@H](C)N(CC2CC2)C[C@@H]1C` gave LGR2 inh -10 and XiGFP reactiv 0.
For O=c1cc(-c2ccncc2)oc2c1ccc1ccccc12 the results were LGR2 inh 5, CaV13 ICDI inh -10, TWEAK Fn14 block 22, XiGFP reactiv 0 and TROY signal inh -20.
Screening C[C@@H]1CN([C@@H](C)CO)C(=O)c2cc(-c3ccc(F)cc3)cnc2O[C@H]1CN(C)C(=O)Nc1ccc(F)cc1 returned LGR2 inh -8 and XiGFP reactiv 0.
Screening O=C(N/N=C/c1ccc(O)cc1)Nc1cccc2nsnc12 returned LGR2 inh 4, CaV13 ICDI inh -11, TWEAK Fn14 block 63*, XiGFP reactiv 0 and TROY signal inh 37.
O=C(Nc1ccccc1Cl)c1ccccc1 was read as LGR2 inh -29, CaV13 ICDI inh 0, TWEAK Fn14 block -23, XiGFP reactiv 0 and TROY signal inh -38.
`CCC(=O)N1CC2(C1)CN(C(=O)Nc1ccccc1F)[C@H](CO)c1c2c2ccc(OC)cc2n1C` gave LGR2 inh -9 and XiGFP reactiv 0.

Bioassay records as filed in PubChem.
